The target in test [1] is T1, Serine/threonine-protein kinase Sgk3 (Homo sapiens) (UniProt Q96BR1).
T1 sequence (whole entry): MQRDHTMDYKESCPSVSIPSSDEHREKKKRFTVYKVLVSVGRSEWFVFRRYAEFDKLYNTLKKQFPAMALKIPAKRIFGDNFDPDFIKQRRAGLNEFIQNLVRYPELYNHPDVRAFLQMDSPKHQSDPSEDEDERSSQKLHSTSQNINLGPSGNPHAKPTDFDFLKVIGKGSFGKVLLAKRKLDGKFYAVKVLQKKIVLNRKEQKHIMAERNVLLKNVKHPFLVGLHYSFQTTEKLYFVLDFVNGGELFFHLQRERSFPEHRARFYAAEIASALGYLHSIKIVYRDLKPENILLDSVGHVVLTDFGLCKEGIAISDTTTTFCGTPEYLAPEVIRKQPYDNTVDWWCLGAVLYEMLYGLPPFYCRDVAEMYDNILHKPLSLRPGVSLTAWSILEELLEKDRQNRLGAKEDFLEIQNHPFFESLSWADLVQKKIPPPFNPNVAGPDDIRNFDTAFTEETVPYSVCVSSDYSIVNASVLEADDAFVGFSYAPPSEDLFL
Briefly: Inhibition of SGKL at 1 uM in presence of 10 uM ATP by Select Screen kinase assay relative to untreated control. Summed up: (§1)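 Commercial SelectScreen profiling panel of 220 purified kinases. Each kinase was tested at a single inhibitor concentration of 1 μM, and activity was expressed as percent inhibition.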

The target of test [2] is Calcium/calmodulin-dependent protein kinase type II subunit alpha (Homo sapiens) (UniProt Q9UQM7). Kind of test: Inhibition of CAMK2A at 1 uM in presence of 10 uM ATP by Select Screen kinase assay relative to untreated control. Summed up:
(§2)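 Single-point screen at 1 μM against a panel of 220 purified kinases, run by Invitrogen staff as a SelectScreen profiling service. Read-out is percent inhibition of kinase activity.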

Test [3] has as its target Ephrin type-A receptor 2 (Homo sapiens) (UniProt P29317). Kind of test: Inhibition of EPHA2 at 1 uM in presence of 10 uM ATP by Select Screen kinase assay relative to untreated control. The method in brief:
as §2

Test [4] addresses T2, Ephrin type-B receptor 1 (Homo sapiens) (UniProt P54762).
T2 sequence (whole entry): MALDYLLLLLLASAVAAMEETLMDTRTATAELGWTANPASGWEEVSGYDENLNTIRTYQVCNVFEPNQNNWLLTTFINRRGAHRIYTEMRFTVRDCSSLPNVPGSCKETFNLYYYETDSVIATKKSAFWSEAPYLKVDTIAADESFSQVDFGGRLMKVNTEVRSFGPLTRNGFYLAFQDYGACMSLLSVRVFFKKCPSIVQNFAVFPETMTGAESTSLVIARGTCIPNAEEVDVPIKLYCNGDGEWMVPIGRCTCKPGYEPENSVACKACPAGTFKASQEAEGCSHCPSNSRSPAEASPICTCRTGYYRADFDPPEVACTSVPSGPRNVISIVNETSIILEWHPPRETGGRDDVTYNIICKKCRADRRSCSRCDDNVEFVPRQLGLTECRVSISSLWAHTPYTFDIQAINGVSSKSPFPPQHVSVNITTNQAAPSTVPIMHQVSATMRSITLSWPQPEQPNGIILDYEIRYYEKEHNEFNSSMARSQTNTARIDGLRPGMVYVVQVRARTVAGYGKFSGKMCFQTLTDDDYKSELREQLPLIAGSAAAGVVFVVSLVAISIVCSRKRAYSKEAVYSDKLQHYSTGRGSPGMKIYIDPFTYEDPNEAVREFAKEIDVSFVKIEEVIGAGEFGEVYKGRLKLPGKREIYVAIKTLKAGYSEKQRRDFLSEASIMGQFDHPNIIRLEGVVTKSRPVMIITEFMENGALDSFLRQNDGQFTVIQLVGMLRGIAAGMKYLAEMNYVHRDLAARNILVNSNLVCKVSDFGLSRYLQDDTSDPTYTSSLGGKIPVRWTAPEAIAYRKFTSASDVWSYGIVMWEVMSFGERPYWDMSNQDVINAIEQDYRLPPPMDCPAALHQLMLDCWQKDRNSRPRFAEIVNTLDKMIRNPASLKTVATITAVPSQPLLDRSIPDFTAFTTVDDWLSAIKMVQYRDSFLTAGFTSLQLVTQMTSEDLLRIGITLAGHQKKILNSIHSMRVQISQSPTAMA
Briefly: Inhibition of EPHB1 at 1 uM in presence of 10 uM ATP by Select Screen kinase assay relative to untreated control. Summed up: as §2

The target in test [5] is Tyrosine-protein kinase Fer (Homo sapiens) (UniProt P16591). Briefly: Inhibition of FER at 1 uM in presence of 10 uM ATP by Select Screen kinase assay relative to untreated control. The method in brief: as §2
The target of test [6] is Fibroblast growth factor receptor 3 (Homo sapiens) (UniProt P22607). Kind of test: Inhibition of FGFR3 at 1 uM in presence of 10 uM ATP by Select Screen kinase assay relative to untreated control. Summed up: (§3)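 Single-concentration profiling at 1 μM against a panel of 220 purified kinases, run as an outsourced SelectScreen kinase profiling service. Activity is expressed as percent inhibition.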

In test [7] the target is Dual specificity mitogen-activated protein kinase kinase 2 (Homo sapiens) (UniProt P36507). Briefly: Inhibition of MAP2K2 at 1 uM in presence of 100 uM ATP by Select Screen kinase assay relative to untreated control. Summed up: as §3
The target in test [8] is Myosin light chain kinase 2, skeletal/cardiac muscle (Homo sapiens) (UniProt Q9H1R3). Briefly: Inhibition of MYLK2 at 1 uM in presence of 100 uM ATP by Select Screen kinase assay relative to untreated control. Summed up: as §3
The target in test [9] is Serine/threonine-protein kinase PLK3 (Homo sapiens) (UniProt Q9H4B4). Briefly: Inhibition of PLK3 at 1 uM in presence of 10 uM ATP by Select Screen kinase assay relative to untreated control. The method in brief:
as §1

Structures are written as SMILES.

Myosin light chain kinase 2, skeletal/cardiac muscle (Homo sapiens), sequence (Q9H1R3 whole entry): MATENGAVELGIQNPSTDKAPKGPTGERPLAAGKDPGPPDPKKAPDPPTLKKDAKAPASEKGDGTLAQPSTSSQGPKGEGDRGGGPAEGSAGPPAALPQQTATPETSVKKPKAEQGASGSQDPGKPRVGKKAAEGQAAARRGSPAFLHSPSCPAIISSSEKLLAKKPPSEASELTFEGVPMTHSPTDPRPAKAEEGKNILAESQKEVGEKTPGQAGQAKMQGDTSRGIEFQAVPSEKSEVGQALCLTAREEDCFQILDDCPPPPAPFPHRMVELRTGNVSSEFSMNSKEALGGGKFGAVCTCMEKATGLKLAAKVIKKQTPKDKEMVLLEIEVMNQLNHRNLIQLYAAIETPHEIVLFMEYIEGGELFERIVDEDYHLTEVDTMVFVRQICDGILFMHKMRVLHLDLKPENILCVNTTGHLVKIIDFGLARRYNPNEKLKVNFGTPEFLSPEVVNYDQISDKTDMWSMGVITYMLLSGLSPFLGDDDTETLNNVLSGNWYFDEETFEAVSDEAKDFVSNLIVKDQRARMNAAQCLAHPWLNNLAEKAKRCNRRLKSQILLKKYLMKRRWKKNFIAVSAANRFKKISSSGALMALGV
Dual specificity mitogen-activated protein kinase kinase 2 (Homo sapiens), sequence (P36507 whole entry): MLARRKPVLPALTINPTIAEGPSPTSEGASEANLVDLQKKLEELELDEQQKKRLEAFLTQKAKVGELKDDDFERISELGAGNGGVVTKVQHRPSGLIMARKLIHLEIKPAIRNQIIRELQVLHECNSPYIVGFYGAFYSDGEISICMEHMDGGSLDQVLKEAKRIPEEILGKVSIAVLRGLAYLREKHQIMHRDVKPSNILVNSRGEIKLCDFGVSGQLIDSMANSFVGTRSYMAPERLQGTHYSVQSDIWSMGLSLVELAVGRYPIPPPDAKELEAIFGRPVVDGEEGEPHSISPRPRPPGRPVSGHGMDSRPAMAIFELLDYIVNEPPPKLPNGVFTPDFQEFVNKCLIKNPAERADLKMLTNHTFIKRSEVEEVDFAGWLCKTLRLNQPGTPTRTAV
Ephrin type-A receptor 2 (Homo sapiens), sequence (P29317 whole entry): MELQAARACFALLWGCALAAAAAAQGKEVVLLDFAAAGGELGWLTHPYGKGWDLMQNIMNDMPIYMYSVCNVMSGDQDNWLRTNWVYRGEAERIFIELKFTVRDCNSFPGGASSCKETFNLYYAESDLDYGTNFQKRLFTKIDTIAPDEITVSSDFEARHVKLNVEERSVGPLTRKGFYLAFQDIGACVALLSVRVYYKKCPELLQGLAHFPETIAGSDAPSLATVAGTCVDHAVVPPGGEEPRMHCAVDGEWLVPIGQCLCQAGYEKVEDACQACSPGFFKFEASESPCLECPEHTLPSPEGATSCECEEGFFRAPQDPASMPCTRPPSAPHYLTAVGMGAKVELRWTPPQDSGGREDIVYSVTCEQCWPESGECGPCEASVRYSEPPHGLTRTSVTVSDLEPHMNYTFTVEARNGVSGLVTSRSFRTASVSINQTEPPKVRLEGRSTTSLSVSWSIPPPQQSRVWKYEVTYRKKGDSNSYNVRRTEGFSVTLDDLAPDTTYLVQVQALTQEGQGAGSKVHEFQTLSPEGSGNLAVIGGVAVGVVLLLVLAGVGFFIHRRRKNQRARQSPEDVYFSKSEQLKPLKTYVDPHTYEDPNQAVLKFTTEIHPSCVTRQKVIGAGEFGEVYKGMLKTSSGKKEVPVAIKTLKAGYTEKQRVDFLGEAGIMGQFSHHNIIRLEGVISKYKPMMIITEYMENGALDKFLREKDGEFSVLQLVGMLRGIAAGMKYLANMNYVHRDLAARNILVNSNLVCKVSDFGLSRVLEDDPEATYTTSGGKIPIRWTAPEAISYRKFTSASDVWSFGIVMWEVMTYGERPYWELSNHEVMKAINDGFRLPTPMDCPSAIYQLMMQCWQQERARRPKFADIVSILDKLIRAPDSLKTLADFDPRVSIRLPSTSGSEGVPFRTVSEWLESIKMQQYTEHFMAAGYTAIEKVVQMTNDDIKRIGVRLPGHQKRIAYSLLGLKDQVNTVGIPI
Serine/threonine-protein kinase PLK3 (Homo sapiens), sequence (Q9H4B4 whole entry, looked up): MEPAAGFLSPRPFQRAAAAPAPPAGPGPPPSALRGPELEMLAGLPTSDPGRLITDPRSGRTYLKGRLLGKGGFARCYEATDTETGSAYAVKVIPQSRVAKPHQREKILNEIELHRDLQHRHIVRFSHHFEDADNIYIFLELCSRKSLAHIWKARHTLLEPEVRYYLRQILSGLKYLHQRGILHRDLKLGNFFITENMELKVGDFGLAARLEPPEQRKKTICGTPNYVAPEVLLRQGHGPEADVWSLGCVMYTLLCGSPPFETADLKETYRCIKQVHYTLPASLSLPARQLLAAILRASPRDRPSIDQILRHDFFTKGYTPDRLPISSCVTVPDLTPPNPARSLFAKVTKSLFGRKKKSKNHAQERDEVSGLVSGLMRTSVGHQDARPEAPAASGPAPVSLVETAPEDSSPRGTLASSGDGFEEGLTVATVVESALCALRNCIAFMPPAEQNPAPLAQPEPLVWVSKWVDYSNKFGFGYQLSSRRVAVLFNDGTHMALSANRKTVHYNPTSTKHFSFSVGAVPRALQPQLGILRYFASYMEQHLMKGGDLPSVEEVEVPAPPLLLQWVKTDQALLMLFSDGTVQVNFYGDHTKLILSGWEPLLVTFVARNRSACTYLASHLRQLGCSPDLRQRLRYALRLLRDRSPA
Tyrosine-protein kinase Fer (Homo sapiens), sequence (P16591 whole entry, looked up): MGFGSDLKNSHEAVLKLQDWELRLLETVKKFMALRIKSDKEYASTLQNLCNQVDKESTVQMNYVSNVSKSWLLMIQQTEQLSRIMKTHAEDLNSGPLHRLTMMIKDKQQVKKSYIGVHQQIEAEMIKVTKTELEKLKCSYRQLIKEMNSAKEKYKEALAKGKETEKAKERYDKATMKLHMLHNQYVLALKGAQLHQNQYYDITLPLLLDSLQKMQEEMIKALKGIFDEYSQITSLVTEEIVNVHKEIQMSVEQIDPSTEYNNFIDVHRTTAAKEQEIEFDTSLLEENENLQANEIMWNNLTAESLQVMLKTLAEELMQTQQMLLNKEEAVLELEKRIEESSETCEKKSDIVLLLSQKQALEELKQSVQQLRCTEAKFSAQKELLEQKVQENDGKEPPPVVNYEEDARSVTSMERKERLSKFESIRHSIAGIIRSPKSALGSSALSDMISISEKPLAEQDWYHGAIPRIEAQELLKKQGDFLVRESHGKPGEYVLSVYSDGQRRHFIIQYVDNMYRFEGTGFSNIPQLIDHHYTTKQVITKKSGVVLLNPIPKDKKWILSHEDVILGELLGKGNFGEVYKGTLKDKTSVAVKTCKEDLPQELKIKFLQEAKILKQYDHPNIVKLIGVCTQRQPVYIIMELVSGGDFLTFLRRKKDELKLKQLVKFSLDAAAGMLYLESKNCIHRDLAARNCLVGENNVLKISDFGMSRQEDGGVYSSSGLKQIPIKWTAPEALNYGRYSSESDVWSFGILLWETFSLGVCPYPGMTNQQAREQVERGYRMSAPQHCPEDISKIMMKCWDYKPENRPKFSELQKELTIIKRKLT
Fibroblast growth factor receptor 3 (Homo sapiens), sequence (P22607 23-806 limits assumed): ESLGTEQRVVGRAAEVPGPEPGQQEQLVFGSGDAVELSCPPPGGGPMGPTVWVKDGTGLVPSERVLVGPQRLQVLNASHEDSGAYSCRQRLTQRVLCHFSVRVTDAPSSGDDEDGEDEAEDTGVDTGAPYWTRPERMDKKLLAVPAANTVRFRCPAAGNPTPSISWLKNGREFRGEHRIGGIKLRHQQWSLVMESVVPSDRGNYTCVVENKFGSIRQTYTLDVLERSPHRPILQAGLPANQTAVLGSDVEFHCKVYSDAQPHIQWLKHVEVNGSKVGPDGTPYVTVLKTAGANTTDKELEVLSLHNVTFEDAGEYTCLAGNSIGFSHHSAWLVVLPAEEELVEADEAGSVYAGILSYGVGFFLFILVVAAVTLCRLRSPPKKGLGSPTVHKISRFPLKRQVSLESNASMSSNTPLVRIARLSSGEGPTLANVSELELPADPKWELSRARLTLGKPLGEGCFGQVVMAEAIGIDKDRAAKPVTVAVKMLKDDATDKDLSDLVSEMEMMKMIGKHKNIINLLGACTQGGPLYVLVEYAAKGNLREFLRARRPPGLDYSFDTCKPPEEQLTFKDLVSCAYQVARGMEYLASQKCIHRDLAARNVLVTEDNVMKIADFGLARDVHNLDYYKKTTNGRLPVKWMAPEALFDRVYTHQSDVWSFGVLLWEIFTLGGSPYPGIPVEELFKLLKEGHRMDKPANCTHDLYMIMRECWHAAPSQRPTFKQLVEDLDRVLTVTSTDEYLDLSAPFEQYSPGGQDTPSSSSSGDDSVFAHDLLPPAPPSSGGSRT
Calcium/calmodulin-dependent protein kinase type II subunit alpha (Homo sapiens), sequence (Q9UQM7 whole entry): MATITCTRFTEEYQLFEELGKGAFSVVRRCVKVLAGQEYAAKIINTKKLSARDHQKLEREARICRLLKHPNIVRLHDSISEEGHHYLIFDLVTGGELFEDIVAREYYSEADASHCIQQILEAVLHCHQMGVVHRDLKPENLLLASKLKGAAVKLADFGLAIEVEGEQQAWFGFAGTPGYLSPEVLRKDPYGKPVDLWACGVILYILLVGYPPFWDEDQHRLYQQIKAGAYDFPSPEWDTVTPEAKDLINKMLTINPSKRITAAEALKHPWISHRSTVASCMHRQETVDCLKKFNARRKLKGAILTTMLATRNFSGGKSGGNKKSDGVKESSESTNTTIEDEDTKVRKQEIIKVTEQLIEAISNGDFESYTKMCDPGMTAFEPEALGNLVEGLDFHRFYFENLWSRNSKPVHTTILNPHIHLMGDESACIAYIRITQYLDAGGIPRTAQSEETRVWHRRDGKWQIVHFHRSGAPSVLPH

For the compound `COc1ccccc1N1CCN(c2ncnc3[nH]nc(Br)c23)CC1`, the inhibition (in general, the drop in the measured response relative to a control, in per cent) in [1] stood at 17%; in [2], 16%; in test [3] it was 24%; in test [4], 11%; in [5], 28%; in test [6], 23%. Also, the inhibition in test [7] stood at 21%; in test [8] it was 12%; in test [9], 27%.

For the compound `O=C(NCCCNc1nc(Nc2cccc(NC(=O)N3CCCC3)c2)ncc1I)c1cccs1`, the inhibition in test [1] worked out at 12%; in [2], 79%; in [3], 22%; in [4], 16%; in test [5] it was 38%; in test [6], 43%. In addition, the inhibition was found to be 69% in test [7], 25% in test [8] and 51% in test [9].

For the compound `Cc1n[nH]c2ccc(-c3cncc(OC[C@@H](N)Cc4c[nH]c5ccccc45)c3)cc12`, the inhibition was 78% in test [1]; 80% in [2]; 8% in test [3]; 1% in [4]; 14% in [5]; -1% in test [6]. Besides, the inhibition in test [7] was determined as 42%; in [8] it was 22%; in test [9], 7%.

Source of the values: ChEMBL document CHEMBL1250448, “Inhibitor hijacking of Akt activation” (Nat Chem Biol, 2009).
